Bioassay records: PubChem, Broad Institute
A selection: hits, their analogues and other compounds. The true share with any hit is near 4.3%.
ALR inh: inhibitors of human sulfhydryl oxidase ALR; P55789; purified ALR, DTT oxidation, H2O2 HRP-luminol luminescence; inhibition, % (no concentration beside the values); 290,000 compounds, 3.8% hits; AID 485317;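 active means mean replicate inhibition above about 79%, with every replicate also reaching it, limit read from the data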
CAL PDZ FP-1: CAL PDZ (human) peptide binding inhibition; Q9HD26; 300,000 compounds, 0.92% hits; inhibition, % at 24.9 µM; purified CAL PDZ, TMR-peptide fluorescence polarization, 1 h; AID 602252;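 active means mean inhibition of at least 30% with at least half of replicates also reaching 30%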;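 further: 0% = DMSO neutral control and 100% = excess unlabeled competitor peptide PRC23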
CAL PDZ FP-2: inhibitors of human CAL PDZ peptide binding. Q9HD26. purified CAL PDZ, TMR-peptide fluorescence polarization, 1 h. inhibition, % at 20 µM. 330,000 compounds, 0.02% hits. AID 504414;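 active means highest replicate inhibition of at least 40%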;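 further: plate controls were DMSO neutral control wells for no effect and unlabeled competitor peptide control wells for full effect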
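Read-out basis: mP drop reported as inhibition | Assay system: Tagged CAL PDZ protein CerCALP, purified | Benchmarks: Unlabelled peptide for full inhibition, DMSO wells as neutral | Schedule: 1 h incubation at room temperature before polarization reading | Buffer or medium: Sodium phosphate/NaCl buffer pH 7.4 with TCEP, IgG, Thesit | Doses: Single point, 20 µM | Measured by: Fluorescence polarization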
Dyrk1A ADPGlo: blocks rat Dyrk1A kinase activity | inhibition, % at 12.5 µM | AID 504441 | ADP-Glo luminescence, NFATc1 peptide | 310,000 compounds, 0.43% hits; in the data active means inhibition above about 50%;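 further: plate controls were vehicle with enzyme for no effect and no enzyme for full effect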
Rtt109 Vps75: C. albicans Rtt109 histone acetyltransferase inhibition | Q5AAJ8 | purified Rtt109/Vps75, ThioGlo CoA-SH fluorescence, 4 h | inhibition, % at 34.9 µM | 330,000 compounds, 0.16% hits;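 active means inhibition of at least 50% in every replicate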
Target sequence (Q5AAJ8 whole entry, looked up): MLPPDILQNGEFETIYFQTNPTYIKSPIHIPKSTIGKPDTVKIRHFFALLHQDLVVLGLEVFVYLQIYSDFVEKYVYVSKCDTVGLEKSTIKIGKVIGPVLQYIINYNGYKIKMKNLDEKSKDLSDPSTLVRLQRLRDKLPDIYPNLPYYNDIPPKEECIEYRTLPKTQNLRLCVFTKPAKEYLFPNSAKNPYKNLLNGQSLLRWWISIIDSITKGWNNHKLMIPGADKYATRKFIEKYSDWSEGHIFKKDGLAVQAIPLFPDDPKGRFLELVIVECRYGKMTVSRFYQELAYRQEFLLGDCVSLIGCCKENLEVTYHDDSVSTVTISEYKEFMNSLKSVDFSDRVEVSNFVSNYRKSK
An asterisk follows results filed as active; x = no result given.

SMILES | ALR inh | CAL PDZ FP-1 | CAL PDZ FP-2 | Dyrk1A ADPGlo | Rtt109 Vps75
N#CC(C#N)=Cc1c(N2CCN(c3ccccc3)CC2)nc2ccccn2c1=O | 5 | 48* | -1 | -2 | -2
CCOc1ccc(NC(=O)CSC(N)=O)cc1 | 99* | -2 | 0 | 13 | 12
COc1ccc(NC(=O)COC(=O)COc2cccc(Br)c2)cc1OC | 3 | 36* | 11 | x | 6
O=C(NC(=S)Nc1ccccc1N1CCCC1)c1ccccc1[N+](=O)[O-] | 98* | -2 | -2 | 3 | 1
c1ccc(N2CCOCCOCCOCCOCCOCC2)cc1 | 96* | -2 | -2 | -10 | 8
C=CCn1c(C)cc(C(=O)CSc2ccc(NC(C)=O)cc2)c1C | 98* | 3 | -2 | 13 | -8
COc1ccc(-c2c(C)nn3c(C)cc(C)nc23)cc1 | 0 | 4 | 0 | 8 | 58*
O=C(CCCSc1nc2ccccc2s1)NCc1ccc2c(c1)OCO2 | x | -2 | -3 | 1 | 4
COc1ccc(CCC(=O)OCC(=O)Nc2ccccc2OC(F)F)cc1OC | 1 | 5 | -2 | 6 | 0
Cc1ccnc2nc(C(=O)NCc3ccccc3)nn12 | 1 | 197* | 8 | -1 | 2
Cc1cc(C(=O)NN=C2CCCCC2)c2ccccc2n1 | 84* | -2 | -2 | -2 | -4
Oc1ccc(-c2cnc3ccccc3n2)cc1 | 98* | -6 | 1 | 28 | 15
Cc1nnc2c3ccccc3c(-c3ccc(O)cc3)nn12 | -10 | 2 | -6 | -2 | 6
C=CCOc1c(Cl)cc(CNc2ccc3[nH]c(=O)[nH]c3c2)cc1OC | 98* | -5 | -1 | 0 | -5
O=C1CN(C(=S)NC(=O)c2ccc(-c3ccccc3)cc2)CCN1 | -3 | 43* | -1 | x | -4
O=C(c1ccsc1)N1CCCC(Nc2cccc(F)c2)C1 (centres undefined) | 53 | -4 | -2 | 4 | 0
COc1ccc(NC2CCCN(C(=O)CCCN3CCCCC3=O)C2)cc1 (centres undefined) | 99* | -10 | -1 | -1 | -5
CCCn1c(SCC(=O)NCCc2ccccc2)nnc1-c1ccco1 | -2 | -2 | -2 | -1 | 5
Cc1ccc(S(=O)(=O)N(C)CC(=O)Nc2ccccc2N2CCCC2)cc1 | 83* | -4 | -5 | x | -4
CCNC(=O)c1sc(=S)n(CC)c1N | 99* | -3 | -1 | 7 | 2
COc1ccc(/C=C/C(=O)NCC(=O)N/N=C(/CCC(=O)O)c2ccccc2)cc1 | x | 32* | -1 | 0 | 2
CN1CCN(/N=C/c2nc(-c3ccccc3Cl)n3ccccc23)CC1 | 98* | -6 | -2 | -4 | 2
Cc1ccc(NC(=O)CSc2nc(-c3ccco3)nc3cc(=O)[nH]n23)c(Cl)c1 | 99* | 3 | -2 | -1 | -14
Cc1cccc(-c2nc(CSCC(=O)N3CCN(c4ccccn4)CC3)c(C)o2)c1 | x | -3 | 0 | -10 | 2
CN(C)c1ccc(NC(=O)CCCCCn2nnc3ccccc3c2=O)cc1 | 99* | -3 | 0 | -5 | 3
SMILES | ALR inh | CAL PDZ FP-1 | CAL PDZ FP-2 | Dyrk1A ADPGlo | Rtt109 Vps75
O=C(c1ccccc1)c1cc2ccc(O)cc2oc1=O | 11 | 1 | 0 | 23 | 16
C[C@@H]1O[C@@H](OC2C(O)C(OCCc3ccc(O)c(O)c3)OC(CO)C2OC(=O)/C=C/c2ccc(O)c(O)c2)[C@H](O)[C@H](O)[C@H]1O (some centres undefined) | 99* | x | x | x | x
Cc1ccc(O)c(CNc2cnc3ccccc3c2)c1 | 98* | -7 | x | 19 | 11
CCSc1ccccc1C(=O)Nc1ccc(S(=O)(=O)NC(C)=O)cc1 | 96* | 0 | -2 | 3 | -6
C=CCn1c(SCC(=O)NCCCC)nc2scc(-c3ccco3)c2c1=O | 53 | -3 | 0 | -45 | 47
CCOC(=O)CC(NC(=O)CCc1c(C)nc2ncnn2c1C)c1ccc(OC(C)C)cc1 (centres undefined) | -1 | -2 | -2 | -5 | 0
